The record followed here is PubChem BioAssay.

A number with no mark means an inactive call. Records with an inconclusive call do not appear. The source made the active and inactive calls.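 Rule for the calls, unless noted: active = viability at or below 27.92% in each of two runs, the all-compound median minus 4 SD; inconclusive = no clear call, values can overlap the other calls; inactive = the rest.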

Assay [1] in a line: OD615 S. cerevisiae growth inhibition, permissive medium, pilot counter-assay, permissive growth control for S. cerevisiae lifespan shortening project (AID 705;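 active = growth inhibition above 25% in both replicates, a cutoff set 3 SD above the mean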). The conditions noted are these: OD615, 24 h, at 10 µM, stronger effect = higher value. The procedure, abridged: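 System – S. cerevisiae with engineered DeaD lifespan system · Buffer or medium – SC raffinose/galactose permissive medium · Schedule – cells pre-grown 4 h, then 24 h compound exposure, 30 °C humidified · Technique – culture turbidity as optical density at 615 nm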

Assay [2] in a line: Restrictive medium S. cerevisiae growth inhibition, OD615, pilot screen of yeast lifespan reduction project, restrictive growth control (AID 706;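 active = growth inhibition above a set limit, 3 SD over mean compound inhibition, in both replicates, cut at about 43% in these data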;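 note: modified DeaD lifespan yeast strain shifted to restrictive glucose medium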). The conditions noted are these: OD615, 48 h, at 10 µM, stronger effect = higher value. The procedure, abridged:
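Material: engineered S. cerevisiae DeaD strain / Medium: glucose-based CSMM-D restrictive medium / Compound: single dose of 10 µM compound final, 0.25% DMSO / Timing: 4 h pre-incubation, 48 h exposure at 30 °C / Technique: OD615 absorbance reading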

Assay [3] can be described thus: viability gain of MRP-1-high H69AR cells under doxorubicin, pilot screen, MRP-1 activator project, CellTiter-Glo, duplicate (AID 807;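 active = viability increase at or above a cutoff of the median across tested compounds plus 3 SD, cut at about 8.5% in these data, passing the limit was not always enough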;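 note: compound pretreatment 18-22 h then 72 h combined with doxorubicin; 0% = doxorubicin alone and 100% = vehicle without doxorubicin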). The conditions noted are these: H69AR viability with doxorubicin, CellTiter-Glo luminescence; at 10 µM; stronger effect = higher value. (In ATP-based viability assays light output follows the ATP content of the culture.)
Assay [4] in a line: growth suppression of beta-catenin knockout HCT116, pilot screen, human colon tumor cells (AID 823;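 active = cell viability at or below a set limit in both duplicate runs, the limit being the all-compound median minus 4 SD, cut at about 23% in these data, passing the limit was not always enough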;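 note: 0% = wells killed by 20 µM Hyamine and 100% = untreated DMSO cell wells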). The conditions noted are these: CellTiter-Glo, 60 h, at 10 µM, stronger effect = lower value.
A short description of assay [5]: growth suppression of PTEN-deleted HCT116, pilot screen, cell-based, HCT116 clonal line, CellTiter-Glo (AID 824).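 Note: 0% = 20 µM Hyamine control and 100% = vehicle cell control.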 The conditions noted are these: 60 h, at 10 µM, stronger effect = lower value.
The nature of assay [6]: inhibitors of the yeast RAM network, pilot screen, dse1pr::URA3 reporter, 5-FOA selection (AID 869;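 active = inhibition over a set limit, the all-compound mean plus 3 SD, in both replicate runs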;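 note: 0% = DMSO wells with no growth and 100% = 10 µM 1-NA-PP1 with full growth; RAM network block rescues cells from 5-FOA so hits raise OD615 growth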). The conditions noted are these: S. cerevisiae dse1pr::URA3 5-FOA growth, OD615, 2 d; at 10 µM; stronger effect = higher value; strain carries analog-sensitive mutant Cbk1 kinase.
Assay [7] in a line: RAM signaling pathway blockade in yeast – S. cerevisiae, Pdr1DBD-CYC8 efflux-inhibited sensitized strain, primary screen (AID 1298;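 active = RAM network inhibition above 8.4% in each of two replicates, 3 SD over the compound average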;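 note: 0% = DMSO untreated cells without growth and 100% = 10 µM 1-NA-PP1 full growth; higher means more yeast growth rescued from 5-FOA killing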). The conditions noted are these: S. cerevisiae cbk1-as DSE1-URA3 strain, 5-FOA growth OD615, 2 d; at 50 µM; stronger effect = higher value.

By viability is commonly meant a read-out of living cells in per cent, often relative to untreated cells. Usually inhibition stands for the share of the control response that was lost under treatment. As for `O=C(Oc1ccnc2cc(Cl)ccc12)N1CCOCC1`, the growth inhibition is -4.51% in assay [1] and 5.71% in assay [2]. In addition, the viability increase in assay [3] was -3.29%. Further, the viability in assay [4] is 87.3%; in assay [5], 87.8%. Besides, the inhibition in assay [6] was 1.1%. Besides, the RAM network inhibition in assay [7] was 7.61%.

Regarding `O=C(Cn1cnc2c(cnn2-c2ccccc2)c1=O)c1ccc(Cl)cc1`, the growth inhibition is -3.83% in assay [1] and -12.3% in assay [2]. Besides, the viability increase in assay [3] was 1.75%. In addition, the figures for the viability in assay [4] and in assay [5] were 94.3% and 90.2%, respectively. In addition, the inhibition in assay [6] is 0.5%. The RAM network inhibition in assay [7] was 3.34%.

For the molecule `O=C(O)Cc1ccc(NC(=O)C2CCCCC2C(=O)O)cc1` (stereo unspecified), the growth inhibition in assay [1] was -15%; in assay [2] it was -6.54%. Also, the viability increase in assay [3] is 0.06%. The values for the viability in assay [4] and in assay [5] were 95.5% and 103%, respectively. Moreover, the inhibition in assay [6] is 0.385%. Moreover, the RAM network inhibition in assay [7] was 2.44%.

For `CCCCn1nc(NC(=O)c2cccs2)c2cc3ccccc3nc21`, the growth inhibition was -22.7% in assay [1] and -8.93% in assay [2]. Further, in assay [3], the viability increase is 1.45%. Also, the viability in assay [4] was 54.6%; in assay [5], 48.3%. Moreover, the inhibition in assay [6] is 0.55%. Also, the RAM network inhibition in assay [7] was 4.61%.

`CCc1ccccc1NC(=O)c1cc2sccc2n1C`: the values for the growth inhibition in assay [1] and in assay [2] were -8.19% and 0.86%, respectively. Further, in assay [3], the viability increase was 1.11%. In addition, the viability was 90.4% in assay [4] and 80.3% in assay [5]. Moreover, the inhibition in assay [6] was 0.28%. In assay [7], the RAM network inhibition was 4.98%.

Take `Cc1c(C(=O)N2CCC(C(N)=O)CC2)sc(N)c1C#N`: the growth inhibition in assay [1] was -12.1%; in assay [2] it was -8.07%. The viability increase in assay [3] is -0.41%. Moreover, the viability in assay [4] was 94.7%; in assay [5] it was 99.1%. Further, the inhibition in assay [6] was 2.91%. Further, in assay [7], the RAM network inhibition was 9.2%.

Regarding `Cc1cc(Nc2cccc(F)c2)n2nc(C)nc2n1`, the growth inhibition in assay [1] was -13.6%; in assay [2], -7.6%. In addition, in assay [3], the viability increase is -2.42%. Also, the viability in assay [4] was 101%; in assay [5] it was 94.4%. In addition, the inhibition in assay [6] was 1.08%. In addition, the RAM network inhibition in assay [7] is 5.28%.

`CC(=O)CSc1nc2ccc(Nc3nc(N4CCOCC4)nc(N4CCOCC4)n3)cc2s1`: the values for the growth inhibition in assay [1] and in assay [2] were 15.1% and 38.6%, respectively. For the same molecule, the viability increase in assay [3] is -5.89%. The viability in assay [4] was 66.6%; in assay [5], 73.5%. Besides, the inhibition in assay [6] is 0.87%. Moreover, the RAM network inhibition in assay [7] is 7.76%.

As for `Cc1ccc(CCNC(=O)CS(=O)Cc2nc(-c3cccc(C)c3)oc2C)cc1` (stereo unspecified), the growth inhibition in assay [1] was -4.94%; in assay [2], 2.34%. For the same molecule, in assay [3], the viability increase was 2.47%. Besides, the viability in assay [4] was 85.3%; in assay [5], 86.9%. Further, the inhibition in assay [6] was 2.59%. In assay [7], the RAM network inhibition was 6.2%.

Consider `O=C(Cc1c(F)cccc1Cl)c1ccc(O)cc1O`, for which the growth inhibition in assay [1] is -10.5%; in assay [2], -0.825%. The viability increase in assay [3] was -0.88%. Also, the viability in assay [4] is 99.8%; in assay [5], 100%. In addition, in assay [6], the inhibition was 0.3%. Further, the RAM network inhibition in assay [7] is -1.74%.

Turning to `COCCCNC(=O)CN1C(=O)CSc2ncccc21`, the growth inhibition was -3.21% in assay [1] and 3.79% in assay [2]. Moreover, the viability increase in assay [3] was 0.91%. Further, the viability in assay [4] was 105%; in assay [5] it was 101%. Besides, the inhibition in assay [6] is 2.06%. The RAM network inhibition in assay [7] is 2.8%.

As for `COc1ccc(C2C(C(=O)N3CCCC3)c3cc(OC)c(OC)cc3C(=O)N2C)cc1OC` (stereo unspecified), the growth inhibition in assay [1] is -6.69%; in assay [2], -25.4%. Besides, the viability increase in assay [3] was -1.65%. For the same molecule, the viability in assay [4] is 105%; in assay [5] it was 100%. Moreover, the inhibition in assay [6] is 1.54%. Also, the RAM network inhibition in assay [7] is 2.23%.

`O=C(CSc1ccccn1)c1ccc(F)cc1`: the growth inhibition is 10.7% in assay [1] and 17.6% in assay [2]. In assay [3], the viability increase was -0.02%. In addition, the viability was 100% in assay [4] and 102% in assay [5]. Besides, the inhibition in assay [6] was 2.88%. In assay [7], the RAM network inhibition was 1.72%.

With `COc1cc(C(=O)Nc2ccc(S(=O)(=O)Nc3onc(C)c3C)cc2)cc(OC)c1OC`, the growth inhibition was -5.13% in assay [1] and -14.8% in assay [2]. Further, the viability increase in assay [3] is 0.55%. Also, the figures for the viability in assay [4] and in assay [5] were 104% and 105%, respectively. Moreover, the inhibition in assay [6] was 0.945%. Further, the RAM network inhibition in assay [7] was 4%.

Turning to `CCC(C)NC(=O)c1ccccc1NC(=O)CN1C(=O)c2ccccc2S1(=O)=O` (stereo unspecified), the growth inhibition is -17.3% in assay [1] and -18.6% in assay [2]. Also, in assay [3], the viability increase is 0.23%. The viability in assay [4] was 105%; in assay [5] it was 95.2%. Also, the inhibition in assay [6] is 1.33%. Moreover, the RAM network inhibition in assay [7] was 5.02%.

Regarding `CCC(C)Sc1nc2c(c(=O)[nH]c(=O)n2C)n1Cc1ccccc1Cl` (stereo unspecified), the values for the growth inhibition in assay [1] and in assay [2] were -0.795% and 8.91%, respectively. For the same molecule, the viability increase in assay [3] was -1.95%. In addition, the viability is 81.6% in assay [4] and 82.2% in assay [5]. For the same molecule, in assay [6], the inhibition was 0.75%. For the same molecule, in assay [7], the RAM network inhibition is 4.89%.

Take `OC(C#CCN1CCCC1)c1ccccc1` (stereo unspecified): the growth inhibition is -1.08% in assay [1] and -5.8% in assay [2]. The viability increase in assay [3] is -0.22%. The viability in assay [4] is 91.6%; in assay [5], 98.8%. For the same molecule, the inhibition in assay [6] was 0.7%. The RAM network inhibition in assay [7] was -0.43%.

Consider `Cc1cc(C2N=C(N)Nc3nc4ccccc4n32)c(C)n1-c1ccccc1Cl` (stereo unspecified), for which the values for the growth inhibition in assay [1] and in assay [2] were -0.255% and -33.7%, respectively. Further, the viability increase in assay [3] is -4.14%. Further, the viability in assay [4] was 9.19% (active); in assay [5], 16.7% (active). The inhibition in assay [6] is 2.92%. Besides, in assay [7], the RAM network inhibition was 3.79%.
